Measurements from ChEMBL document CHEMBL1139743, “Synthesis and antihyperlipidemic activity of novel glycosyl fructose derivatives” (2006).

Assays:
Type in all cases: functional, Mesocricetus auratus
Syrian golden hamster [1] = experiment: Antihyperlipidemic activity measured by HDL level in golden syrian hamster at 100 mg/kg, po
Procedure, shortened: (§1)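 Male golden Syrian hamsters (120–130 g), 8 per group, made hyperlipidemic on high fat diet with free access to diet and water throughout. Compound given orally in water from day 4 to day 10 (7 days); HFD hamsters given water only served as controls. On day 10, blood from nonfasted animals was drawn and cooled to 0 C for 15 min. Triglycerides, total cholesterol and HDL cholesterol were measured the same day in plasma without NaF using enzymatic kits.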

Syrian golden hamster [2] = experiment: Antihyperlipidemic activity measured by free fatty acid level in golden syrian hamster at 100 mg/kg, po
Procedure, shortened: (§2)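 High-fat-diet hyperlipidemic male golden Syrian hamsters (120–130 g, n=8 per group) were dosed orally in water vehicle on days 4–10; water-only HFD hamsters served as controls. On day 10, nonfasted blood was drawn into tubes containing 120 µL NaF (4.5 mg/mL) and chilled to 0 C for 15 min. Glycerol and free fatty acids were assayed in this NaF plasma on a clinical chemistry analyser.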

Syrian golden hamster [3] = experiment: Antihyperlipidemic activity measured by decrease in cholesterol level in golden syrian hamster at 100 mg/kg, po relative to control; parameters: scale not given: the % may be the effect or the level left; procedure, shortened: as §1
Syrian golden hamster [4] = experiment: Antihyperlipidemic activity measured by cholesterol level in golden syrian hamster at 100 mg/kg, po; procedure, shortened: as §1
Syrian golden hamster [5] = experiment: Antihyperlipidemic activity measured by increase in free fatty acid level in golden syrian hamster at 100 mg/kg, po relative to control; procedure, shortened: as §2
Syrian golden hamster [6] = experiment: Antihyperlipidemic activity measured by decrease in triglyceride level in golden syrian hamster at 100 mg/kg, po relative to control; parameters: scale not given: the % may be the effect or the level left; procedure, shortened: as §1
Syrian golden hamster [7] = experiment: Antihyperlipidemic activity measured by glycerol level in golden syrian hamster at 100 mg/kg, po; procedure, shortened: as §2
Syrian golden hamster [8] = experiment: Antihyperlipidemic activity measured by triglyceride level in golden syrian hamster at 100 mg/kg, po; procedure, shortened: as §1
Syrian golden hamster [9] = experiment: Antihyperlipidemic activity measured by increase in glycerol level in golden syrian hamster at 100 mg/kg, po relative to control; procedure, shortened: as §2
Syrian golden hamster [10] = experiment: Antihyperlipidemic activity measured by increase in HDL/total cholesterol ratio in golden syrian hamster at 100 mg/kg, po relative to control; procedure, shortened: as §1
Syrian golden hamster [11] = experiment: Antihyperlipidemic activity measured by HDL/total cholesterol ratio in golden syrian hamster at 100 mg/kg, po; procedure, shortened: as §1
Syrian golden hamster [12] = experiment: Antihyperlipidemic activity measured by HDL level in golden syrian hamster at 25 mg/kg; procedure, shortened: as §1
Syrian golden hamster [13] = experiment: Antihyperlipidemic activity measured by decrease in glycerol level in golden syrian hamster at 100 mg/kg, po relative to control; parameters: scale not given: the % may be the effect or the level left; procedure, shortened: as §2
Syrian golden hamster [14] = experiment: Antihyperlipidemic activity measured by decrease in HDL level in golden syrian hamster at 25 mg/kg relative to control; parameters: scale not given: the % may be the effect or the level left; procedure, shortened: as §1
Syrian golden hamster [15] = experiment: Antihyperlipidemic activity measured by HDL/total cholesterol ratio in golden syrian hamster at 25 mg/kg; procedure, shortened: as §1
Syrian golden hamster [16] = experiment: Antihyperlipidemic activity measured by decrease in free fatty acid level in golden syrian hamster at 25 mg/kg relative to control; parameters: scale not given: the % may be the effect or the level left; procedure, shortened: as §2
Syrian golden hamster [17] = experiment: Antihyperlipidemic activity measured by increase in HDL level in golden syrian hamster at 100 mg/kg, po relative to control; procedure, shortened: as §1
Syrian golden hamster [18] = experiment: Antihyperlipidemic activity measured by decrease in HDL/total cholesterol ratio in golden syrian hamster at 25 mg/kg relative to control; parameters: scale not given: the % may be the effect or the level left; procedure, shortened: as §1
Syrian golden hamster [19] = experiment: Antihyperlipidemic activity measured by free fatty acid level in golden syrian hamster at 25 mg/kg; procedure, shortened: as §2
Syrian golden hamster [20] = experiment: Antihyperlipidemic activity measured by decrease in triglyceride level in golden syrian hamster at 25 mg/kg relative to control; parameters: scale not given: the % may be the effect or the level left; procedure, shortened: as §1
Syrian golden hamster [21] = experiment: Antihyperlipidemic activity measured by decrease in glycerol level in golden syrian hamster at 25 mg/kg relative to control; parameters: scale not given: the % may be the effect or the level left; procedure, shortened: as §2
Syrian golden hamster [22] = experiment: Antihyperlipidemic activity measured by triglyceride level in golden syrian hamster at 25 mg/kg; procedure, shortened: as §1
Syrian golden hamster [23] = experiment: Antihyperlipidemic activity measured by cholesterol level in golden syrian hamster at 25 mg/kg; procedure, shortened: as §1
Syrian golden hamster [24] = experiment: Antihyperlipidemic activity measured by glycerol level in golden syrian hamster at 25 mg/kg; procedure, shortened: as §2
Syrian golden hamster [25] = experiment: Antihyperlipidemic activity measured by decrease in cholesterol level in golden syrian hamster at 25 mg/kg relative to control; parameters: scale not given: the % may be the effect or the level left; procedure, shortened: as §1
Syrian golden hamster [26] = experiment: Antihyperlipidemic activity measured by decrease in free fatty acid level in golden syrian hamster at 100 mg/kg, po relative to control; parameters: scale not given: the % may be the effect or the level left; procedure, shortened: as §2
Syrian golden hamster [27] = experiment: Antihyperlipidemic activity measured by increase in cholesterol level in golden syrian hamster at 100 mg/kg, po relative to control; procedure, shortened: as §1
Syrian golden hamster [28] = experiment: Antihyperlipidemic activity measured by increase in triglyceride level in golden syrian hamster at 100 mg/kg, po relative to control; procedure, shortened: as §1
Syrian golden hamster [29] = experiment: Antihyperlipidemic activity measured by decrease in HDL/total cholesterol ratio in golden syrian hamster at 100 mg/kg, po relative to control; parameters: scale not given: the % may be the effect or the level left; procedure, shortened: as §1
Syrian golden hamster [30] = experiment: Antihyperlipidemic activity measured by increase in HDL/total cholesterol ratio in golden syrian hamster at 25 mg/kg relative to control; procedure, shortened: as §1
Syrian golden hamster [31] = experiment: Antihyperlipidemic activity measured by increase in HDL level in golden syrian hamster at 25 mg/kg relative to control; procedure, shortened: as §1

| Structure (SMILES) | Activity (Syrian golden hamster [1]) [mM] | Activity (Syrian golden hamster [2]) [µM] | Activity (Syrian golden hamster [3]) [%] | Activity (Syrian golden hamster [4]) [mM] | Activity (Syrian golden hamster [6]) [%] | Activity (Syrian golden hamster [7]) [mM] | Activity (Syrian golden hamster [8]) [mM] | Activity (Syrian golden hamster [10]) [%] | Ratio (Syrian golden hamster [11]) | Activity (Syrian golden hamster [13]) [%] | Activity (Syrian golden hamster [17]) [%] | Activity (Syrian golden hamster [26]) [%] | Activity (Syrian golden hamster [27]) [%] | other results |
| --- | --- | --- | --- | --- | --- | --- | --- | --- | --- | --- | --- | --- | --- | --- |
| OC[C@H]1O[C@](O)(CO)[C@@H](O[C@@H]2OC[C@@H](O)[C@@H](O)[C@H]2O)[C@@H]1O | 3.14 | 924.84 | 23 | 8.9 | 9 | 0.99 | 13.09 | 31 | 0.35 | – | – | – | – | Activity (Syrian golden hamster [5]): 28%; Activity (Syrian golden hamster [9]): 18% |
| OC[C@H]1O[C@](O)(CO)[C@@H](O[C@@H]2O[C@H](CO)[C@@H](O[C@@H]3O[C@H](CO)[C@@H](O)[C@H](O)[C@H]3O)[C@H](O)[C@H]2O)[C@@H]1O | 3.4 | 726.03 | 15 | 9.79 | 58 | 0.81 | 6.09 | 29 | 0.34 | 4 | 10 | – | – | Activity (Syrian golden hamster [12]): 2.64 mM; Activity (Syrian golden hamster [14]): 15%; Ratio (Syrian golden hamster [15]): 0.24; Activity (Syrian golden hamster [16]): 10%; Activity (Syrian golden hamster [18]): 11%; Activity (Syrian golden hamster [19]): 0.648 mM; Activity (Syrian golden hamster [20]): 29%; Activity (Syrian golden hamster [21]): 8%; Activity (Syrian golden hamster [22]): 10.23 mM; Activity (Syrian golden hamster [23]): 10.97 mM; Activity (Syrian golden hamster [24]): 0.77 mM; Activity (Syrian golden hamster [25]): 5% |
| OC[C@H]1O[C@](O)(CO)[C@@H](O[C@@H]2OC[C@@H](O)[C@H](O)[C@H]2O)[C@@H]1O | 3.26 | 692.34 | – | 12 | 30 | 0.61 | 10.08 | – | 0.27 | 28 | 5 | 4 | – | – |
| OC[C@H]1O[C@](O)(CO)[C@@H](O[C@H]2O[C@H](CO)[C@@H](O)[C@H](O)[C@@H]2O)[C@@H]1O | 4.33 | 510.7 | – | 15.26 | 29 | 0.66 | 10.16 | 5 | 0.28 | 21 | 40 | 30 | 32 | – |
| OC[C@H]1O[C@](O)(CO)[C@@H](O[C@H]2OC[C@@H](O)[C@@H](O)[C@@H]2O)[C@@H]1O | 3.49 | 708.69 | – | 12.04 | – | 1 | 15.26 | 7 | 0.29 | – | 13 | – | 4 | Activity (Syrian golden hamster [9]): 19%; Activity (Syrian golden hamster [28]): 6% |
| OC[C@H]1O[C@@H](O[C@H]2[C@H](O)[C@@H](CO)O[C@]2(O)CO)[C@H](O)[C@@H](O)[C@H]1O | 3.6 | 450 | – | 17.59 | 52 | 0.82 | 6.88 | – | 0.21 | – | 16 | 38 | 52 | Activity (Syrian golden hamster [29]): 22% |
| C[C@@H]1O[C@@H](O[C@H]2[C@H](O)[C@@H](CO)O[C@]2(O)CO)[C@H](O)[C@H](O)[C@H]1O | 3.1 | 833.12 | 24 | 8.82 | – | 1.11 | 14.17 | 30 | 0.35 | – | – | – | – | Activity (Syrian golden hamster [5]): 15%; Activity (Syrian golden hamster [9]): 32% |
| OC[C@H]1O[C@](O)(CO)[C@@H](O[C@@H]2O[C@H](CO)[C@@H](O[C@H]3O[C@H](CO)[C@@H](O)[C@H](O)[C@H]3O)[C@H](O)[C@H]2O)[C@@H]1O | 3.43 | 726.74 | – | 11.38 | 11 | 0.82 | 12.76 | 12 | 0.3 | – | 11 | – | – | – |
| OC[C@H]1O[C@@H](O[C@H]2[C@H](O)[C@@H](O)[C@H](O[C@H]3[C@H](O)[C@@H](CO)O[C@]3(O)CO)O[C@@H]2CO)[C@H](O)[C@@H](O)[C@H]1O | 3.55 | 670.62 | 9 | 10.55 | 47 | 0.75 | 7.61 | 25 | 0.34 | 11 | 15 | 8 | – | Activity (Syrian golden hamster [12]): 3.28 mM; Activity (Syrian golden hamster [30]): 11%; Ratio (Syrian golden hamster [15]): 0.3; Activity (Syrian golden hamster [16]): 21%; Activity (Syrian golden hamster [19]): 0.572 mM; Activity (Syrian golden hamster [20]): 44%; Activity (Syrian golden hamster [21]): 17%; Activity (Syrian golden hamster [31]): 5%; Activity (Syrian golden hamster [22]): 7.96 mM; Activity (Syrian golden hamster [23]): 11.02 mM; Activity (Syrian golden hamster [24]): 0.7 mM; Activity (Syrian golden hamster [25]): 5% |
| OC[C@H]1O[C@@](CO)(O[C@H]2O[C@H](CO)[C@@H](O)[C@H](O)[C@H]2O)[C@@H](O[C@H]2O[C@H](CO)[C@@H](O)[C@H](O)[C@H]2O)[C@@H]1O [MELEZITOSE] | 4.95 | 510.7 | – | 13 | 51 | 0.71 | 6.98 | 41 | 0.38 | 15 | 59 | 30 | 12 | – |
| OC[C@H]1O[C@H](OC[C@H]2O[C@H](O[C@]3(CO)O[C@H](CO)[C@@H](O)[C@@H]3O)[C@H](O)[C@@H](O)[C@@H]2O)[C@H](O)[C@@H](O)[C@H]1O [RAFFINOSE] | 3.41 | 540.49 | 35 | 7.55 | 44 | 0.86 | 8.06 | 66 | 0.45 | – | 10 | 25 | – | – |
